# Bioassay records deposited in PubChem BioAssay by several laboratories.
# ALR inh = human ALR oxidase inhibition via reduced H2O2; purified ALR, DTT oxidation, H2O2 HRP-luminol luminescence; inhibition, % (concentration not given with the values); P55789; 290,000 tested, 3.8% active;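 active means mean replicate inhibition above about 79%, with every replicate also reaching it, limit read from the data; inconclusive means only one of the two criteria met; inactive means mean below limit and not every replicate reaching it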
# Target sequence (P55789 whole entry, looked up): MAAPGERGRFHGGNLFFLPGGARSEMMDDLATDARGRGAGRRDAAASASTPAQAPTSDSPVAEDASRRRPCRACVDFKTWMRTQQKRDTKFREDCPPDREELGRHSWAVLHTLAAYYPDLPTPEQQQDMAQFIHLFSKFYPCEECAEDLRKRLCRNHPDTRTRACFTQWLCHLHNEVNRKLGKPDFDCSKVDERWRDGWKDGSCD
# T cell modulator = modulates CD8 T cell binding to vesicles; 2C CD8+ T cell-vesicle binding, flow cytometry; hits give low values; response (vesicle binding), % at 7 µM; 330,000 tested, 0.068% active; AID 2052;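 active means response, share of CD8 T cells binding vesicles, and their 90th percentile fluorescence all below set limits, cut at about 80% in these data, passing the limit was not always enough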;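 further: values below 100% mean blocked vesicle binding to the CD8+ T cells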
#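 incubation = binding step 1.5 h, 37 °C, antibody labelling 20 min, ice | test system = 2C mouse CD8+ T cells | read-out basis = percent CD8+ FL2 mean versus row control | controls = Peptide-free naked vesicles (low) and QL9 vesicles with 0.7% DMSO vehicle (high) | detection = flow cytometry of vesicle-bound cells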
# N-glyco inh = blocks N-linked glycosylation in D54 reporter cells | D54 ERlucT glycosylation luciferase reporter, 24 h; percent of 100 nM tunicamycin response | reporter increase, % at 12.5 µM | 360,000 tested, 0.23% active | AID 588692;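 active means mean luciferase reporter signal, scaled so untreated is 0 and the glycosylation-blocking control 100, at or above a set limit in every replicate; inconclusive means mean reaches the limit but not every replicate does; inactive means mean below the limit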;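 further: luciferase carries N-glycosylation sites so blocking glycosylation raises the light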
# A number is an active result; . = inactive; ? = inconclusive; / = no result shown. Only a selection was taken, and hits are over-represented in it overall.
SMILES,ALR inh,T cell modulator,N-glyco inh
O=C(NCC(c1ccco1)N1CCN(c2ccc(F)cc2)CC1)C(=O)NC1CC1 (stereo not given),.,.,.
Cc1ccc(NC2CCCN(C(=O)c3nonc3C)C2)cc1C (stereo not given),/,/,.
Cc1cnc(=O)[nH]c1SCC(=O)Nc1nccs1,97,.,.
C#CCOCCOCCOCCNc1nc(N2CCN(C(=O)[C@H](CCCCN)n3cc([C@@H](N)CO)nn3)CC2)nc(N2CCN(C(=O)[C@H](CCCCN)n3cc([C@@H](N)CC(C)C)nn3)CC2)n1,.,.,.
CN1C(=O)[C@H]2[C@@H](/C=C/c3ccccc3)N3C(=O)CN(Cc4ccccn4)C(=O)[C@@]3(C)[C@H]2C1=O,.,.,.
COc1ccccc1OCCC(=O)OCC(=O)Nc1ccc(Br)cc1,.,.,.
COCc1c(CCl)cnc(C)c1O,.,.,.
COc1ccc(C(=O)N2CCCC2(C)C(=O)NCC(C)C)cc1C(F)(F)F (stereo not given),/,/,.
Cc1ccc(C2Nc3ccccc3NC3=C2C(=O)CC(C)(C)C3)c(O)c1 (stereo not given),.,.,.
C=C(CCC(=O)c1ccccc1)C(=O)c1ccccc1,97,.,.
CCCCSc1nc2ccc(Nc3nc(N4CCOCC4)nc(N4CCOCC4)n3)cc2s1,90,.,.
OCCn1c(-c2ccc(F)cc2)csc1=Nc1ccccc1,96,.,.
CCCNC(=O)Cn1cc(S(=O)(=O)N2CCCC2)c(S(=O)(=O)N2CCCC2)c1,.,.,.
COc1ccc(C(=O)N2CCCC(O)C2)cc1OC1CCN(C(C)C)CC1 (stereo not given),.,.,.
O=C(c1ccccc1)N1N=C(C(F)(F)F)CC1(O)c1ccccc1O (stereo not given),.,.,.
Cc1nnc(SC(C)C(=O)NC2CCCCC2C)s1 (stereo not given),/,.,.
O=S1(=O)C=C[C@@H](COCc2ccccc2)N1Cc1ccc(Br)cc1,/,/,.
Cc1cc(Cl)ccc1OC(C)C(=O)NN=C1CCCCCC1 (stereo not given),/,.,.
Cn1c(N)c(C(=O)Nc2c(Cl)cccc2Cl)sc1=S,99,.,.
COc1ccc(/C=C2\CCCC(C(=O)C(F)(F)F)=C2O)cc1,.,.,.
CNC(=S)N1CCN(c2cccc(OC)c2)CC1,99,.,.
CCOc1cccc(/C=C(/C#N)c2nc3ccccc3[nH]2)c1OCC(=O)O,98,.,.
COc1ccccc1NC(=O)CSc1nc(SC)ns1,85,.,.
CCCCSCc1ccc(C(=O)O)o1,.,.,.
COc1ccc(C(=O)/C=C/c2ccc(O)cc2)cc1,98,.,.
SMILES,ALR inh,T cell modulator,N-glyco inh
COc1ccc(/C=N/NC(=O)CCc2n[nH]c(=O)[nH]c2=O)cc1OC,/,.,.
Nc1ccc(/C=C/C(=O)c2ccco2)cc1,99,.,.
CC(C)c1ccc(NC2CCCN(C(=O)c3ccnn3C)C2)cc1 (stereo not given),?,.,.
Oc1cccc(Nc2nc(N3CCOCC3)nc(N3CCOCC3)n2)c1,84,.,.
CC1C(=O)N2CCCc3cc(NC(=O)C(=O)NCCc4ccc(F)cc4)cc1c32 (stereo not given),.,.,.
CC(C)c1ccc(NC(=O)CCNS(=O)(=O)c2cc(Br)cnc2N)cc1,.,.,.
CC1(C)CC(=O)C2=C(C1)OC(=O)CC2c1cccs1 (stereo not given),.,.,.
CN1CCN(CC(=O)Nc2ccc(OC(F)(F)F)cc2)CC1,.,.,.
COc1ccc(/C=N/NC(=O)c2nnn(-c3nonc3N)c2-c2cccs2)cc1OC,.,.,.
Cc1ccccc1N1C(=O)CC(Nc2ccc3c(c2)OCO3)C1=O (stereo not given),95,.,.
COc1ccc(OC)c(NC(=O)CN(c2ccc(C(C)C)cc2)S(=O)(=O)c2c(C)noc2C)c1,95,.,.
CC(C)c1ccc(S(=O)(=O)N2CCN(C(=O)CCNS(=O)(=O)c3ccccc3F)CC2)cc1,.,.,.
C[N+]1(CC(O)COCC2COc3ccccc3O2)CCOCC1 (stereo not given),.,.,.
O=C(Nc1cc2c(cc1Cl)-c1ccc([N+](=O)[O-])cc1C2=NO)C(F)(F)F,/,/,.
Cc1ccc(C(=O)CC(=O)COc2ccc(Cl)cc2C)cc1,.,.,.
CCc1ccc(/C=C2/C(=O)NC(=O)N2C(C)=O)cc1,.,.,.
Nc1ncnc2c1ncn2[C@@H]1O[C@H](C(=O)NCc2ccc(OC(F)(F)F)cc2)[C@@H](O)[C@H]1O,/,/,.
CN(C)c1ccc(/C=C/C(=O)c2ccc(O)cc2)cc1,/,/,.
CSc1ccc(CN2CCC(C)(Oc3ccc(F)cc3)C2)cc1 (stereo not given),/,/,.
CCCc1nc(SCC(=O)Nc2cc(C)on2)c2ccccc2n1,.,.,.
Cc1cc(-c2csc3nc[nH]c(=S)c23)cc(C)c1C,97.3,.,.
CN1C=CC=C/C1=C1\SC(=S)N(c2ccccc2)C1=O,99,.,.
COc1cc(NC(=O)C2CCCN(S(=O)(=O)c3cnc[nH]3)C2)cc(OC)c1 (stereo not given),98,.,.
O=C1[C@@H]2Cc3c([nH]c4ccccc34)C(c3ccc([N+](=O)[O-])cc3)N2C(=O)CN1C1CC1 (stereo not given in full),.,.,43
COc1cc(NS(=O)(=O)c2ccc(NC(=O)COc3ccccc3Cl)cc2)nc(OC)n1,93,.,/
SMILES,ALR inh,T cell modulator,N-glyco inh
CN(C)C(CNC(=O)C1CC(=O)N(c2cccc(C(F)(F)F)c2)C1)c1ccccc1 (stereo not given),/,/,.
Cc1nnsc1S(=O)c1ccc(Cl)c(Cl)c1 (stereo not given),/,.,.
CN(C)C(=O)c1ccc(NC(=O)c2cccc(S(=O)(=O)N3CCCCCC3)c2)cc1,.,.,.
CC(C)(O)C#Cc1ccc(C(=O)NCCC(=O)O)s1,.,.,.
O=C(CN1CCCc2ccccc21)NCc1ccc2c(c1)OCO2,.,.,.
Cn1ncc2c(Nc3cccc([N+](=O)[O-])c3)ncnc21,.,.,.
CCC1CCC2(CC1)NC(=O)N(CC(=O)Nc1ccc(OC)c(Cl)c1)C2=O (stereo not given),.,.,.
CCN(C(=O)CN1CCCc2cc(C)ccc21)c1c(N)n(Cc2ccccc2)c(=O)[nH]c1=O,/,/,.
C=CCOc1ccc(CNc2ccc3[nH]c(=O)[nH]c3c2)cc1OCC,98,.,.
C#CCOCCOCCOCCNc1nc(N2CCN(C(=O)[C@H](CCCCN)n3cc(C(N)CO)nn3)CC2)nc(N2CCN(C(=O)[C@H](CCC(=O)O)n3cc(C(N)[C@H](C)CC)nn3)CC2)n1 (stereo not given in full),.,.,/
COc1ccc(/C=N\NC(=O)C2COc3ccccc3O2)cc1O (stereo not given),98.6,.,.
CCc1noc(C)c1C(=O)N1CCC(CCC(=O)Nc2cccc(OC)c2)CC1,.,.,.
CCC(C)NC(=O)c1ccc(CSCc2ccccc2Cl)o1 (stereo not given),.,.,.
CC(=O)N1CCN(c2ccc(NCc3ccc(Br)o3)cc2)CC1,99,.,.
COc1cccc(C2Nc3ccccc3NC3=C2C(=O)CC(C)(C)C3)c1OC (stereo not given),99,.,.
